According to ChEMBL document CHEMBL1649427, “Inactivation of the glycoside hydrolase NagZ attenuates antipseudomonal beta-lactam resistance in Pseudomonas aeruginosa” (Antimicrob Agents Chemother, 2009):
Values after ≈ are worked out from the molar mass of the structure shown.

What was measured:
Pseudomonas aeruginosa [1] = experiment: Ratio of MIC for Pseudomonas aeruginosa PAO1 harboring deltaampD::lox deltaampDh2::lox deltaampDh3::lox to MIC for Pseudomonas aeruginosa PAO1 harboring deltaampD::lox deltaampDh2::lox deltaampDh3::lox deltanagZ::Gm
Pseudomonas aeruginosa [2] = experiment: Antimicrobial activity against Pseudomonas aeruginosa PAO1 harboring deltaampD::lox deltaampDh2::lox deltaampDh3::lox deltanagZ::Gm after 18 hrs by Etest; type: functional; details: PAO1, 18 h
Outline: (§1)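 Etest strips on Mueller-Hinton agar plates, run per the manufacturer's recommendations; MICs determined in triplicate.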

Pseudomonas aeruginosa [3] = experiment: Antimicrobial activity against Pseudomonas aeruginosa PAO1 after 18 hrs by Etest; type: functional; details: PAO1, 18 h
Outline: (§2)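 Strains are P. aeruginosa PAO1 and its insertional nagZ-inactivated derivative. MICs were read from Etest strips on Mueller-Hinton agar, following the manufacturer's recommendations. Each determination was done in triplicate.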

Pseudomonas aeruginosa [4] = experiment: Antimicrobial activity against Pseudomonas aeruginosa PAO1 harboring deltaampD::lox deltaampDh2::lox delta ampDh3::lox after 18 hrs by Etest; type: functional; details: PAO1, 18 h
Outline: as §1

Pseudomonas aeruginosa [5] = experiment: Antimicrobial activity against nagZ gene-deficient Pseudomonas aeruginosa PAO1 after 18 hrs by Etest; type: functional; details: PAO1, 18 h
Outline: as §2

Beta-hexosaminidase = Beta-hexosaminidase (Pseudomonas aeruginosa (strain ATCC 15692 / PAO1 / 1C / PRS 101 / LMG12228), UniProt Q9HZK0); experiment: Inhibition of Pseudomonas aeruginosa PAO1 nagZ gene after 1.5 hrs by fluorescence spectrophotometry
Outline: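 Cultures in Mueller-Hinton broth were grown at 37°C to OD600 ~0.5, diluted to 0.25 and grown 1.5 h more. Cells were PBS-washed and sonicated. Lysate protein (15 μg) was incubated with 2 mM 4-MUGlcNAc in PBS pH 7.4 at 37°C for 1–8 h, then quenched with glycine-NaOH pH 10.7. 4-MU fluorescence was read at ex 360/em 450 nm, in triplicate, with heat-denatured lysate controls.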

Pseudomonas aeruginosa [6] = experiment: Antimicrobial activity against ampDh2 and ampDh3 gene-deficient Pseudomonas aeruginosa PAO1 after 18 hrs by broth microdilution method; type: functional; details: PAO1, 18 h
Outline: (§3)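 Wells are then inoculated with 100 μl culture and incubated 18 h at 37°C. The MIC is the lowest concentration with no growth. Triplicate determinations.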

Pseudomonas aeruginosa [7] = experiment: Antimicrobial activity against ampDh3 gene-deficient Pseudomonas aeruginosa PAO1 after 18 hrs by broth microdilution method in presence; type: functional; details: PAO1, 18 h
Outline: as §3

Pseudomonas aeruginosa [8] = experiment: Antimicrobial activity against ampDDh3 gene-deficient Pseudomonas aeruginosa PAO1 after 18 hrs by broth microdilution method in presence; type: functional; details: PAO1, 18 h
Outline: as §3

Pseudomonas aeruginosa [9] = experiment: Antimicrobial activity against ampD gene-deficient Pseudomonas aeruginosa PAO1 after 18 hrs by broth microdilution method in absence of EtBuPUG; details: PAO1, 18 h
Pseudomonas aeruginosa [10] = experiment: Antimicrobial activity against Pseudomonas aeruginosa PAO1 after 18 hrs by broth microdilution method in presence of 0.5 mM nagZ inhibitor EtBuPUG; type: functional; details: PAO1, 18 h
Outline: as §3

Pseudomonas aeruginosa [11] = experiment: Antimicrobial activity against Pseudomonas aeruginosa PAO1 harboring deltaampD::lox deltaampDh2::lox delta ampDh3::lox and plasmid pUCP27 after 18 hrs by Etest; type: functional; details: PAO1, 18 h
Outline: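 Etest strips on Mueller-Hinton agar supplemented with 75 μg/ml tetracycline to maintain the vector or complementation plasmid, run per the manufacturer's recommendations; triplicate determinations.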

Pseudomonas aeruginosa [12] = experiment: Antimicrobial activity against Pseudomonas aeruginosa PAO1 after 18 hrs by using 30 ug/disk by agar diffusion method in presence of 0.5 mM nagZ inhibitor EtBuPUG; type: functional
Outline: (§4)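 Cultures grown in Mueller-Hinton broth at 37°C to OD600 ~0.5, pelleted, resuspended in 2 ml broth and streaked on Mueller-Hinton agar. […] Inhibition zone diameter measured after overnight incubation at 37°C. Triplicate determinations.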

Pseudomonas aeruginosa [13] = experiment: Antimicrobial activity against ampDh2 and ampDh3 gene-deficient Pseudomonas aeruginosa PAO1 after 18 hrs by broth microdilution method in presence of 0.5 mM nagZ inhibitor EtBuPUG; type: functional; details: PAO1, 18 h
Outline: as §3

Pseudomonas aeruginosa [14] = experiment: Antimicrobial activity against nagZ gene-deficient Pseudomonas aeruginosa PAO1 after 18 hrs by broth microdilution method; type: functional; details: PAO1, 18 h
Outline: (§5)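 CLSI broth microdilution in cation-adjusted Mueller-Hinton medium with serial β-lactam dilutions. Each well holds 200 μl broth inoculated with ~10⁴ cells from starter cultures at OD600 ~0.5. Plates shaken at 37°C for 18 h. The MIC is read as the lowest antibiotic concentration showing no growth. Triplicate determinations.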

Pseudomonas aeruginosa [15] = experiment: Antimicrobial activity against ampDh2 gene-deficient Pseudomonas aeruginosa PAO1 using 30 ug/disk by agar diffusion method in presence of 0.5 mM nagZ inhibitor EtBuPUG; type: functional
Outline: as §4

Pseudomonas aeruginosa [16] = experiment: Antimicrobial activity against ampDDh2 gene-deficient Pseudomonas aeruginosa PAO1 after 18 hrs by broth microdilution method in presence of 0.5 mM nagZ inhibitor EtBuPUG; type: functional; details: PAO1, 18 h
Outline: as §3

Pseudomonas aeruginosa [17] = experiment: Antimicrobial activity against Pseudomonas aeruginosa PAO1 after 18 hrs by broth microdilution method; type: functional; details: PAO1, 18 h
Outline: as §5

Pseudomonas aeruginosa [18] = experiment: Antimicrobial activity against ampD gene-deficient Pseudomonas aeruginosa PAO1 after 18 hrs by broth microdilution method in presence of 0.5 mM nagZ inhibitor EtBuPUG; type: functional; details: PAO1, 18 h
Outline: as §3

Pseudomonas aeruginosa [19] = experiment: Antimicrobial activity against ampDDh2 and ampDh3 gene-deficient Pseudomonas aeruginosa PAO1 after 18 hrs by broth microdilution method in presence of 0.5 mM nagZ inhibitor EtBuPUG; type: functional; details: PAO1, 18 h
Outline: as §3

Pseudomonas aeruginosa [20] = experiment: Antimicrobial activity against ampDDh2 gene-deficient Pseudomonas aeruginosa PAO1 after 18 hrs by broth microdilution method in presence; type: functional; details: PAO1, 18 h
Outline: as §3

Pseudomonas aeruginosa [21] = experiment: Antimicrobial activity against ampDh2 gene-deficient Pseudomonas aeruginosa PAO1 after 18 hrs by broth microdilution method in presence of 0.5 mM nagZ inhibitor EtBuPUG; type: functional; details: PAO1, 18 h
Outline: as §3

Pseudomonas aeruginosa [22] = experiment: Antimicrobial activity against ampDDh2 and ampDh3 gene-deficient Pseudomonas aeruginosa PAO1 after 18 hrs using […] by agar diffusion method; type: functional
Outline: as §4

Pseudomonas aeruginosa [23] = experiment: Antimicrobial activity against ampDh3 gene-deficient Pseudomonas aeruginosa PAO1 after 18 hrs by broth microdilution method in presence of 0.5 mM nagZ inhibitor EtBuPUG; type: functional; details: PAO1, 18 h
Outline: as §3

Pseudomonas aeruginosa [24] = experiment: Antimicrobial activity against ampDh2 gene-deficient Pseudomonas aeruginosa PAO1 after 18 hrs by broth microdilution method in absence of EtBuPUG; details: PAO1, 18 h
Pseudomonas aeruginosa [25] = experiment: Antimicrobial activity against ampDDh3 gene-deficient Pseudomonas aeruginosa PAO1 after 18 hrs by broth microdilution method in presence of 0.5 mM nagZ inhibitor EtBuPUG; type: functional; details: PAO1, 18 h
Outline: as §3

Pseudomonas aeruginosa [26] = experiment: Antimicrobial activity against nagZ gene-deficient Pseudomonas aeruginosa PAO1 harboring plasmid pUCP27 after 18 hrs by broth microdilution method; type: functional; details: PAO1, 18 h
[27] = target: Beta-lactamase (Pseudomonas aeruginosa (strain ATCC 15692 / PAO1 / 1C / PRS 101 / LMG12228)) (UniProt P24735); experiment: Activity of beta-lactamase AmpC in Pseudomonas aeruginosa PAO1 assessed as nitrocefin hydrolysis after 3 hrs by spectrophotometric analysis
Outline: (§6)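 Strains grown in Mueller-Hinton broth at 37°C to OD600 ~0.5, then cultured 3 h at 37°C with 50 μg/ml cefoxitin (induced) or without. Crude sonic lysates assayed in triplicate at 37°C by continuous assay: nitrocefin (initial 100 μM) hydrolysis followed at 485 nm for 5 min. Specific activity expressed as nmol nitrocefin hydrolyzed/min/mg protein.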

[28] = target: Beta-lactamase (Pseudomonas aeruginosa (strain ATCC 15692 / PAO1 / 1C / PRS 101 / LMG12228)) (UniProt P24735); experiment: Activity of beta-lactamase AmpC in Pseudomonas aeruginosa PAO1 harboring deltaampD::lox deltaampDh2::lox deltaampDh3::lox deltanagZ::Gm assessed as nitrocefin hydrolysis after 3 hrs by spectrophotometric analysis
Outline: as §6

[29] = target: Beta-lactamase (Pseudomonas aeruginosa (strain ATCC 15692 / PAO1 / 1C / PRS 101 / LMG12228)) (UniProt P24735); experiment: Activity of beta-lactamase AmpC in Pseudomonas aeruginosa PAO1 harboring deltaampD::lox deltaampDh2::lox deltaampDh3::lox assessed as nitrocefin hydrolysis after 3 hrs by spectrophotometric analysis
Outline: as §6

Pseudomonas aeruginosa [30] = experiment: Antimicrobial activity against Pseudomonas aeruginosa PAO1 harboring deltaampD::lox deltaampDh2::lox deltaampDh3::lox after 18 hrs by broth microdilution method; type: functional; details: PAO1, 18 h
Outline: as §5

Pseudomonas aeruginosa [31] = experiment: Antimicrobial activity against nagZ gene-deficient Pseudomonas aeruginosa PAO1 harboring wild type nagZ gene after 18 hrs by broth microdilution method; type: functional; details: PAO1, 18 h
Pseudomonas aeruginosa [32] = experiment: Antimicrobial activity against Pseudomonas aeruginosa PAO1 harboring deltaampD::lox deltaampDh2::lox delta ampDh3::lox after 18 hrs by broth microdilution method; type: functional; details: PAO1, 18 h
Outline: as §5

[33] = target: Beta-lactamase (Pseudomonas aeruginosa (strain ATCC 15692 / PAO1 / 1C / PRS 101 / LMG12228)) (UniProt P24735); experiment: Activity of beta-lactamase AmpC in Pseudomonas aeruginosa nagZ gene-deficient PAO1 assessed as nitrocefin hydrolysis after 3 hrs by spectrophotometric analysis
Outline: as §6

Beta-lactamase (Pseudomonas aeruginosa (strain ATCC 15692 / PAO1 / 1C / PRS 101 / LMG12228)), sequence (P24735 27-397 limits assumed): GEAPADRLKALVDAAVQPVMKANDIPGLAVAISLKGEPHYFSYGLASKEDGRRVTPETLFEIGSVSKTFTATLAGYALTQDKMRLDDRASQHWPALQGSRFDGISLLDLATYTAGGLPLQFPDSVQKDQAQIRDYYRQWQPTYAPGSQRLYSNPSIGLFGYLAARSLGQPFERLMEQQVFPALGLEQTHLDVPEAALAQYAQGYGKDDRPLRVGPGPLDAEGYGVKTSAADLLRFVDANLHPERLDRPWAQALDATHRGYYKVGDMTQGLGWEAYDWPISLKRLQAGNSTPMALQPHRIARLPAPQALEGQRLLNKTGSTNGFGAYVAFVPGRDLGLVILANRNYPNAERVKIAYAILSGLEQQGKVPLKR
Beta-hexosaminidase, sequence (Q9HZK0 whole entry): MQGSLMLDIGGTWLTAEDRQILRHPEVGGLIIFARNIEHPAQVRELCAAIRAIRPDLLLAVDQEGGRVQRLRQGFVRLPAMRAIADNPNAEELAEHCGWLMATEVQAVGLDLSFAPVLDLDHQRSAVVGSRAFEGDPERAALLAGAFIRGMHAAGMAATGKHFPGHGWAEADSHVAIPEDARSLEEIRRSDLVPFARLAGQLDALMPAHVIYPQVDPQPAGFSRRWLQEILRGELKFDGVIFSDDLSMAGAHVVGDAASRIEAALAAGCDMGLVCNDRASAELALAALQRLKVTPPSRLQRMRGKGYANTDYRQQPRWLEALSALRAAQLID

SMILES: CO/N=C(\C(=O)N[C@@H]1C(=O)N2C(C(=O)[O-])=C(C[N+]3(C)CCCC3)CS[C@H]12)c1csc(N)n1
- Ratio (Pseudomonas aeruginosa [1]): 4
- MIC (Pseudomonas aeruginosa [2]): 3 mg/L (≈ 6.24 µM)
- MIC (Pseudomonas aeruginosa [3]): 0.5 mg/L (≈ 1.04 µM)
- MIC (Pseudomonas aeruginosa [4]): 12 mg/L (≈ 25 µM)
- MIC (Pseudomonas aeruginosa [5]): 0.38 mg/L (≈ 0.791 µM)

SMILES: CCC(CC)C(=O)N[C@H]1/C(=N/OC(=O)Nc2ccccc2)O[C@H](CO)[C@@H](O)[C@@H]1O
- Ki (Beta-hexosaminidase): 3.5 µM

SMILES: C[C@H]1[C@H](NC(=O)/C(=N\OC(C)(C)C(=O)O)c2csc(N)n2)C(=O)N1S(=O)(=O)O [AZTREONAM]
- MIC (Pseudomonas aeruginosa [6]): 0.5 mg/L (≈ 1.15 µM)
- MIC (Pseudomonas aeruginosa [7]): 1.5 mg/L (≈ 3.44 µM)
- MIC (Pseudomonas aeruginosa [8]): 16 mg/L (≈ 36.7 µM)
- MIC (Pseudomonas aeruginosa [9]): 6 mg/L (≈ 13.8 µM)
- MIC (Pseudomonas aeruginosa [10]): 0.25 mg/L
- MIC (Pseudomonas aeruginosa [11]): 6 mg/L (≈ 13.8 µM)
- inhibition zone (IZ) (Pseudomonas aeruginosa [12]): 15.1 mm
- MIC (Pseudomonas aeruginosa [13]): 0.25 mg/L
- MIC (Pseudomonas aeruginosa [14]): 0.25 mg/L (≈ 0.574 µM)
- inhibition zone (IZ) (Pseudomonas aeruginosa [15]): 14 mm
- MIC (Pseudomonas aeruginosa [16]): 8 mg/L
- MIC (Pseudomonas aeruginosa [17]): 1 mg/L (≈ 2.3 µM)
- MIC (Pseudomonas aeruginosa [2]): 4 mg/L (≈ 9.19 µM)
- MIC (Pseudomonas aeruginosa [18]): 3 mg/L
- MIC (Pseudomonas aeruginosa [19]): 12 mg/L
- MIC (Pseudomonas aeruginosa [20]): 16 mg/L (≈ 36.7 µM)
- MIC (Pseudomonas aeruginosa [21]): 0.25 mg/L
- inhibition zone (IZ) (Pseudomonas aeruginosa [22]): 10.7 mm
- MIC (Pseudomonas aeruginosa [23]): 0.75 mg/L
- MIC (Pseudomonas aeruginosa [24]): 1 mg/L (≈ 2.3 µM)
- MIC (Pseudomonas aeruginosa [25]): 8 mg/L

SMILES: CO[C@@]1(NC(=O)Cc2cccs2)C(=O)N2C(C(=O)O)=C(COC(N)=O)CS[C@@H]21 [CEFOXITIN]
- MIC (Pseudomonas aeruginosa [26]): 600 mg/L (≈ 1400 µM)
- Activity [27]: 230 nmol
- MIC (Pseudomonas aeruginosa [14]): 800 mg/L (≈ 1870 µM)
- Activity [28]: 1020 nmol
- MIC (Pseudomonas aeruginosa [17]): 1600 mg/L (≈ 3740 µM)
- Activity [29]: 3940 nmol
- MIC (Pseudomonas aeruginosa [30]): 3200 mg/L (≈ 7490 µM)
- MIC (Pseudomonas aeruginosa [31]): 1200 mg/L (≈ 2810 µM)
- MIC (Pseudomonas aeruginosa [32]): 3200 mg/L (≈ 7490 µM)
- Activity [33]: 95 nmol
